Test results published in the RNAGym collection of RNA variant scans (doi:10.1126/science.aae0568).
Fewer inactive variants are shown than the library holds.

B1: tRNA (parent)
chain: GUUCCGUUGGCGUAAUGGUAACGCGUCUCCCUCCUAAGGAGAAGACUGCGGGUUCGAGUCCCGUACGGAACG

Variants of: B1
Test: yeast fitness relative to wild type (ratio to wild type); higher = fitter; tRNA-Arg(CCU), competitive growth, 37 C, YPD
Method in brief: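 For this measurement, the tRNA-Arg(CCU) gene was varied by chemical synthesis at a 3% per-site mutation rate across 69 sites, and each variant was placed at the native genomic locus in Saccharomyces cerevisiae. The pooled strains went through a 24-hour competition in YPD at 37°C in six parallel replicates, with amplicons from start and end populations read by 100-nucleotide paired-end sequencing. Darwinian fitness relative to wild type followed from the change in each genotype's frequency. Genotypes needed ≥ 100 starting reads, and estimates < 0.5 were set to 0.5.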

Variant | yeast fitness
A20U C22G A45C U59C | 0.651
C11A C22G G67A G68C | ≤ 0.5
C11U C24G A36C A37G A70C | ≤ 0.5
G23A C29G A45U C62U | ≤ 0.5
C4U C24U | 0.944
G56C C61U | 0.747
U26G G52A | 0.816
G18U U26A G67C | ≤ 0.5
A40U G44C U53G | ≤ 0.5
A21U C27G C33U C34A C66U | ≤ 0.5
U7C C31G C33A C66A | ≤ 0.5
G25A C30A | 0.836
C30U C46A G63C A70G | ≤ 0.5
C31U A40U U54C | 0.541
C4U U16A C61U | 0.708
U7A G39C A43C G44C U47C C61U | ≤ 0.5
C11G C46A | 0.576
C27A C49U C61A | ≤ 0.5
A42U G44C U54A C66U G67A | ≤ 0.5
C29A C46U C55A | 0.572
A20C A21G A57G | 0.744
U47C A70G | 1.03
A37G U53C G67A | ≤ 0.5
U2G U7G U16C C24U C34U G50A U54C A65U | ≤ 0.5

Variant | yeast fitness
C29G A57G | 0.715
U3A C4U C11A G44A | ≤ 0.5
G6A G17C C31A A36U | 0.53
G9A C55G G56C | ≤ 0.5
C30G G38C G52A C55U | ≤ 0.5
U8C C24A C49U | ≤ 0.5
C33G A45U C55U | ≤ 0.5
C33A A57U C66U A69U | ≤ 0.5
A21U G52A C62G | ≤ 0.5
G12C A40C A42U C49G C66G | ≤ 0.5
C33G C66G A70G | 0.54
A36U C66U | 0.686
C11U G56A C62G | ≤ 0.5
A14U U28A U59C C60G | ≤ 0.5
U8A G12C U47C | ≤ 0.5
G10A C11A C29A A45C A69U | ≤ 0.5
C46U G56A G67A | 0.686
C11U U13C C24A A43C G50C C60G A70U | 0.567
G6A C60A | 0.515
C34G C49A | 0.591
A20U C30U U35G A36U | ≤ 0.5
U35C A45C C49G | 0.562
C5U U8A G18A A69C | ≤ 0.5
G41A G48C G67C | ≤ 0.5

Variant | yeast fitness
U19A C24A C30G C34U G52C | ≤ 0.5
G6A U16C G67C | ≤ 0.5
C4A G56U | 0.786
C11U A45C | 0.836
G12C U13C U26A C33A C34G | ≤ 0.5
G6C A20G G52A | ≤ 0.5
C24U C46A A69G | 0.996
U3C G17A | 0.831
G12A C27U G67A | 0.571
A15U G44C | 0.727
G38C G50A G52A C55U | ≤ 0.5
C30A U64G | 0.793
U8G C24G G41A A65G | ≤ 0.5
G9A G56A | 1
C24U A36U C46G C62A A69C | ≤ 0.5
U3C U13C C24U G52A G68U | ≤ 0.5
U32A C49G C55U A69C | 0.546
A15C C29U G39C A42U G48C G50U G51C A65U | ≤ 0.5
C22U C24A A70U | ≤ 0.5
C11A A15C C24A C27A G41C | 0.583
G12C C22G G25C G48A | 0.915
C4U G25A A57U U59A | ≤ 0.5
U26A A70U | 0.876
G39C A57U | 0.682

Variant | yeast fitness
G23C C31A A36U | ≤ 0.5
C11G C24G C27A U28C G67A | ≤ 0.5
C27U G44C G58C | 0.655
C5U C22G C29A A45U G58C | ≤ 0.5
G12A C33U G63A | ≤ 0.5
U16A G41A | 1.1
C11U A20U G39A U64C A65C | ≤ 0.5
A14G G67A | 0.821
U2A C22A A40C C46G U59A C60U C61G | ≤ 0.5
G25C U35C U59A G67U A69C | ≤ 0.5
C11G U16A C22U A45U | ≤ 0.5
U16A A42U U53A | ≤ 0.5
C4G C11G C31G G48A C55A C62A | ≤ 0.5
A21U G50C C61G A70U | ≤ 0.5
U3C U16C C30G C31G A37U | 0.718
G6A C11A A43G G58A A65C C66U | ≤ 0.5
A42U A43G G67A | 0.574
C5G C11U A42G C49U | 0.548
C11G A21U U26C U47C G68C | ≤ 0.5
U28C C31U G50C C55U C60G G63A C66U | ≤ 0.5
U7A G41C U54A | 0.588
C5G A20U G56A | 0.572
C11U C24A G68C | ≤ 0.5
A20C C24A C27A A36C | ≤ 0.5

Variant | yeast fitness
C29G C33U G58C C60G C62A | ≤ 0.5
U47A G68C | 0.606
C31A C55A C61A G63A | 0.655
U26C C27U U59C | 0.702
C11U A43C C66U | 0.699
C4A A20G | 0.859
C11G C30U C31G C33G A37U U64A | ≤ 0.5
U32A G58C A69U | 0.56
C4G C5A U19A C24G C29G C66U | ≤ 0.5
A43U U54A | 0.683
A43U U54C | 0.92
U7C C11U A37C | ≤ 0.5
G10A C22A C46A | ≤ 0.5
C31U A37G A45C | 0.618
U2C C31A G50C A70G | ≤ 0.5
U13C U35C G48A C60A | ≤ 0.5
G6C C11G C27U A42G | ≤ 0.5
C46A C61U | 0.901
C29G U32C G51A | 0.723
C4A C30A | 0.837
G10C A21U G23C G56A C61A A65G | 0.567
C29A A37G C60A C66U | ≤ 0.5
C11G C27U C33U A65C G67A | ≤ 0.5
A14C G39C C60U | ≤ 0.5

Variant | yeast fitness
U7C A20U A40C C46U C55G A70U | 0.582
A45U C49G A70U | 0.63
U3C C11G A42C C49U | ≤ 0.5
U2G C5U | 0.877
C5U A14U C33G C46U A69C | ≤ 0.5
C11A A43G C46G A65U | ≤ 0.5
C5U C34A | 0.631
G6A U16G | 0.85
C5U C34A G50A U59G C62A | ≤ 0.5
U13C C30G A37U U47C A70G | ≤ 0.5
C4U C66A | 0.746
U2A C5A C27U G44A | ≤ 0.5
G10A G18A C46A A65U | ≤ 0.5
G18A A20U C34U A36G | ≤ 0.5
G17A U32A U54C | ≤ 0.5
A20C G67U | 0.754
G9A C30U C33A A36U A43U U54C G56A | 0.626
A36G C46G | 1.08
U16G A21U C34G A40U | 0.624
C5A G9A G10A A20G | ≤ 0.5
U16C C22A U53C | 0.629
U7C C31U A57U A69C | ≤ 0.5
U8C U35C | 0.899
A15C G39A G67A | ≤ 0.5

Variant | yeast fitness
A57G C60U G68C | 0.527
G6C C11G A15G G68C | 0.503
C11G G12A C22U G44A | ≤ 0.5
U32C C46U | 0.862
A15G A57G | 0.899
C24A C34U A43U C49G C62G | ≤ 0.5
U35G A42G G56C | 0.59
C27G C30A C34G A45G C62U A69G | ≤ 0.5
A20G A57C C62G C66G | ≤ 0.5
G10A G18C A20U C30A | ≤ 0.5
C5U G17A | 0.929
A20G C24U | 0.9
U3C U28C | 1.08
C4U G17C C49A | 0.55
U3C C31U A57G | 0.778
G9A G50A G67A | 0.652
A15G U26G C30U G52A | ≤ 0.5
A21U A43G | 0.752
G12A C24U C27A A70U | ≤ 0.5
A21C C66A | 0.527
A15C U47A G52C | 0.539
U26A G58C C62U | 0.659
C22G C24A G38A G67A | 0.531
